Data as given in PubChem BioAssay.
Active and inactive are the calls of the source.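 How the source made its calls, unless noted: active means inhibition at or above 50% at 10 µM; inactive means inhibition below 50%.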

Key:
[1] = inhibitors of TNFa-induced NFkB p65 translocation, primary screen, imaging, HUVEC, MLSMR starter and 10KST1 sets (AID 438;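 active means inhibition above 20% together with a positive visual image hit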;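 further: compound added about 3h40 before a 20 min TNFalpha stimulation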;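 on inhibition: signal is the nuclear over cytoplasmic p65 intensity ratio per well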); conditions: HUVEC TNFa-induced p65 nuclear translocation; cell count: measured here: nuclei count (cytotoxicity indicator), at 2.08 µM; inhibition: at 2 µM, stronger effect = higher value, 0% TNFa-plus-vehicle, 100% no-TNFa wells
[2] = inhibitors of mutant huntingtin aggregation, primary screen, imaging, exon1htt(103Q)mCFP cells, high-content imaging (AID 483;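 active means visual image review flags a hit and inhibition of aggregation exceeds 20%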;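 further: compound exposure lasted 3 days before fixation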;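 on nuclei count: percent of the per-plate median nuclei count of sample wells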); conditions: exon1htt(103Q)mCFP cell line, aggregate imaging, at 2 µM; inhibition of aggregation: stronger effect = higher value; nuclei count: measured here: cell count, toxicity
[3] = inhibitors of E-selectin induction by TNFa, primary screen, imaging, HUVEC, immunofluorescence, MLSMR starter and 10KST1 sets (AID 487;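 active means visually confirmed hit in the image check and inhibition above 20%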;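 on inhibition: signal is fraction of cell area covered by stained E-selectin grains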;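 on nuclei count: 100% = median nuclei count of all wells on the same plate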); conditions: HUVEC TNFalpha-induced E-selectin immunofluorescence imaging, at 2 µM; inhibition: stronger effect = higher value; nuclei count: measured here: cell number, toxicity
[4] = molecular target: Voltage-gated potassium channel subunit beta-2 (Rattus norvegicus) (UniProt P62483); assay: KvBeta enzyme negative modulators, primary screen, biochemical, NADPH fluorescence (AID 622;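 active means fluorescence slope higher than the sample average by over 3 SD, cut at about -0.22 in these data, passing the limit was not always enough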;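 further: slope of raw intensity against log time taken from 70 to 1610 s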); conditions: recombinant KvBeta, 4-cyanobenzaldehyde reduction, at 10 µM, stronger effect = higher value
[5] = molecular target: Voltage-gated potassium channel subunit beta-2 (Rattus norvegicus) (UniProt P62483); assay: KvBeta positive modulators, primary screen, biochemical, NADPH fluorescence (AID 623;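 active means NADPH fluorescence slope more negative than the mean of all samples by about 3 SD, 99.7% confidence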;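 further: fluorescence intensity change per second fitted from 20 to 320 s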); conditions: Recombinant KvBeta, NADPH fluorescence decrease slope, 10 min; at 10 µM; stronger effect = lower value
[6] = molecular target: Alpha-2C adrenergic receptor (Homo sapiens) (UniProt P18825); assay: modulators of alpha2C/GIRK thallium flux, primary screen, cell-based, HEK293 alpha2C/GIRK1/2 (AID 624;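 active means fluorescence slope after compound addition differing from the mean of all screened samples at 99.7% confidence, in either direction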;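 further: slope of fluorescence ratio to pre-addition baseline per second over 15 to 24 s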); conditions: thallium flux BTC fluorescence, at 10 µM, actives lie on both sides
[7] = inhibitors of larval lipid processing in zebrafish, primary screen, whole organism, PED6 fluorescence, gall bladder and intestine (AID 686;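 active means a full or partial loss of lipid-probe fluorescence in the fish gall bladder, intestine or both, judged by eye; inactive means no fluorescence loss, or compound toxic to the fish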;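 further: larvae 5 to 7 days old with five fish per well; signal comes from phospholipase A2 cleavage of quenched PED6 carried via bile; overnight exposure to compound and PED6 before scoring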); conditions: Zebrafish larvae PED6 lipid processing, fluorescence scoring; screened at 20 µM (by protocol)
Outline: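 Doses: 20 µM single dose. Test system: live zebrafish larvae aged 5-7 days, whole organism. Quantity: five larvae per well. Measured by: By-eye fluorescence microscopy. Reagent: ingested quenched lipid PED6 at 100 nM. Read-out: visual per-well fluorescence inhibition score. Times: overnight exposure of larvae to compound plus PED6.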

[8] = inhibitors of Sendai virus-induced IRF3 signaling, primary screen, TLR/RLR signaling modifier project, cell-based, Sendai virus stimulus, luciferase, 10K MLSCN set (AID 602276); conditions: HEK293 RL24 IRF3 luciferase reporter, at 10 µM, stronger effect = higher value;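 further: firefly luciferase from ISG56 promoter only with Renilla not read in this screen; 0% = Sendai virus plus DMSO and 100% = medium plus DMSO without virus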
[9] = inhibitors of poly I:C-induced TLR3 signaling, primary screen, cell-based, poly I:C stimulus, luciferase, 10K MLSCN set (AID 602277;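 active means inhibition of the reporter signal at or above 50%; inactive means inhibition below 50%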); conditions: HEK293-TLR3 RL24 IRF3 luciferase reporter, at 10 µM, stronger effect = higher value

Alpha-2C adrenergic receptor (Homo sapiens), sequence (P18825 whole entry, looked up): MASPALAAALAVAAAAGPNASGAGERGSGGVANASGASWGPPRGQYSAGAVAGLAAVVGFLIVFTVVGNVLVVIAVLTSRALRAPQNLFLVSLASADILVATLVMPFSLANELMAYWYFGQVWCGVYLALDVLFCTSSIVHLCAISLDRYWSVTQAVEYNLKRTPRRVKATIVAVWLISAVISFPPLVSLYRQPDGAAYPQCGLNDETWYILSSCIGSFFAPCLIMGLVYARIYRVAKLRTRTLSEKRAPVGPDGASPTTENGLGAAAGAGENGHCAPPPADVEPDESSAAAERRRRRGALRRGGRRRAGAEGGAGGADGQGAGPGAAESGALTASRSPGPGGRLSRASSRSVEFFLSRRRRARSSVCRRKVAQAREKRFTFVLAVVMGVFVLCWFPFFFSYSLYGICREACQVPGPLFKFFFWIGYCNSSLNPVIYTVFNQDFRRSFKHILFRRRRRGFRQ
Voltage-gated potassium channel subunit beta-2 (Rattus norvegicus), sequence (P62483 whole entry, looked up): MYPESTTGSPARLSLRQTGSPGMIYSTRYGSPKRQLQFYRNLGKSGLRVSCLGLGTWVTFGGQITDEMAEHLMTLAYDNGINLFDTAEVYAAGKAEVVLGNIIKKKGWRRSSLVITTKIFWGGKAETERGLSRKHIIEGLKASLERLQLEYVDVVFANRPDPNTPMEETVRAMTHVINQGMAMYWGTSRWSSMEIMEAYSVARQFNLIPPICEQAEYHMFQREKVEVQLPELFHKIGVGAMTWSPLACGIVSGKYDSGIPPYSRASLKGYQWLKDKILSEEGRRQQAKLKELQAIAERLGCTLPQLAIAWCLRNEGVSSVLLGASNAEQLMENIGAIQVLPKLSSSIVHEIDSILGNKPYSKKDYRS

SMILES	cell count [1]	inhibition [1]	inhibition of aggregation [2]	nuclei count [2] [%]	inhibition [3]	nuclei count [3] [%]	fluorescence slope [4]	NADPH fluorescence slope [5]	slope [6]	outcome [7]	inhibition [8]	inhibition [9]
Cn1c(CN2CCCCC2)nc2cc(NC(=O)c3ccccc3)ccc21	435	-0.8% (inactive)	3.4% (inactive)	85.3	2.3% (inactive)	92.4	-0.438 (inactive)	-9.5e-07 (inactive)	0.00451 (inactive)	inactive	-17.4% (inactive)	98.6% (active)
COC(=O)C1=C(C)N(Cc2ccco2)C(=O)C1	302	0.7% (inactive)	26.2% (inactive)	99.6	-12.5% (inactive)	101	-0.42 (inactive)	-3.5e-05 (inactive)	0.00527 (inactive)	inactive	8.55% (inactive)	8.79% (inactive)
COc1ccc2cc(C(c3nnnn3C(C)(C)C)N3CCc4ccccc4C3)c(=O)[nH]c2c1 (centres undefined)	311	11.9% (inactive)	5.3% (inactive)	100	1% (inactive)	94.4	-0.347 (inactive)	-5.8e-05 (inactive)	0.00475 (inactive)	inactive	24.2% (inactive)	44.5% (inactive)
Cc1ccc(S(=O)(=O)N(CC(=O)N2CCC(C(N)=O)CC2)Cc2ccc(F)cc2)cc1	473	3.5% (inactive)	-8.5% (inactive)	91.9	34.4% (inactive)	110	-0.361 (inactive)	-6.9e-05 (inactive)	0.00526 (inactive)	inactive	10.4% (inactive)	15.9% (inactive)
Cc1cc(C(=O)COC(=O)c2n[nH]c3ccccc23)c(C)n1C	377	2.6% (inactive)	-0.6% (inactive)	86.6	12.4% (inactive)	96.7	-0.445 (inactive)	-1.8e-05 (inactive)	0.00398 (inactive)	inactive	5.43% (inactive)	-24.2% (inactive)
O=C(NCc1ccco1)c1cc2sccc2n1Cc1ccccc1	455	5% (inactive)	8.8% (inactive)	114	-33.7% (inactive)	110	-0.463 (inactive)	5.4e-05 (inactive)	0.00405 (inactive)	inactive	-19.7% (inactive)	-28.5% (inactive)
Cc1nc2ccccc2nc1OCC(=O)Nc1cc(C(F)(F)F)ccc1N1CCOCC1	410	-5.6% (inactive)	19.2% (inactive)	85.4	80.7% (active)	113	-0.429 (inactive)	-3e-05 (inactive)	0.00495 (inactive)	inactive	12.4% (inactive)	8.99% (inactive)
CC12CCC(C(=O)N3CCN(C(=O)C45CCC(C)(C(=O)O4)C5(C)C)CC3)(OC1=O)C2(C)C	575	-8.7% (inactive)	-6.1% (inactive)	108	-42.4% (inactive)	140	-0.391 (inactive)	-7.7e-05 (inactive)	0.00544 (inactive)	inactive	-54.1% (inactive)	99.3% (active)
CCC(C(=O)NC(C)CCc1ccco1)n1nc(C)n2c(cc3occc32)c1=O (centres undefined)	488	6% (inactive)	-13.2% (inactive)	84.5	-121% (inactive)	98.3	-0.475 (inactive)	-2e-05 (inactive)	0.00405 (inactive)	inactive	2.28% (inactive)	2.25% (inactive)
O=S(=O)(Nn1cnnc1)c1ccccc1Cl	647	4.3% (inactive)	-12.3% (inactive)	99	45.5% (inactive)	81.7	-0.402 (inactive)	-8.6e-06 (inactive)	0.00434 (inactive)	inactive	-7.35% (inactive)	-10.4% (inactive)
Cc1nc2ccccc2c(=O)n1NC(=O)Nc1ccccc1	592	0% (inactive)	17.7% (inactive)	83.8	-41.3% (inactive)	97.5	-0.359 (inactive)	-2.7e-05 (inactive)	0.00703 (inactive)	inactive	12.6% (inactive)	-4.39% (inactive)
Cc1cccc(C(=O)O)c1NC(=O)c1ccc(F)cc1	343	0.2% (inactive)	-4.7% (inactive)	99.9	21.9% (inactive)	97.3	-0.333 (inactive)	-1.3e-05 (inactive)	0.00577 (inactive)	inactive	-3.9% (inactive)	2.7% (inactive)
CCCc1ccccc1OCCNC(C)=O	585	9.6% (inactive)	18.6% (inactive)	116	-76.7% (inactive)	105	-0.366 (inactive)	-3.9e-06 (inactive)	0.00527 (inactive)	inactive	-4.34% (inactive)	3.6% (inactive)
O=C(CN(c1ccc(F)cc1)S(=O)(=O)c1ccc2c(c1)OCCO2)Nc1cccnc1	757	1.6% (inactive)	7% (inactive)	93.5	-19.1% (inactive)	111	-0.453 (inactive)	-4.5e-05 (inactive)	0.00513 (inactive)	inactive	7.14% (inactive)	18.5% (inactive)
COc1ccc(NC(=O)CC2CCCCC2)cc1OC	258	-5.5% (inactive)	-4.8% (inactive)	91.1	-69.1% (inactive)	99.7	-0.356 (inactive)	-2.3e-05 (inactive)	0.00718 (inactive)	inactive	-6.37% (inactive)	-23% (inactive)
CNC(=O)OC(C)CNS(=O)(=O)c1ccc(C)cc1 (centres undefined)	441	9.8% (inactive)	5.2% (inactive)	103	-36.3% (inactive)	118	-0.433 (inactive)	-4.1e-05 (inactive)	0.00412 (inactive)	inactive	19.5% (inactive)	17.5% (inactive)
Cc1ccc(-c2nn[nH]n2)cc1	334	-7.1% (inactive)	-16.2% (inactive)	117	-4.4% (inactive)	123	-0.474 (inactive)	-3.8e-05 (inactive)	0.00429 (inactive)	inactive	4.2% (inactive)	10.7% (inactive)
CS(=O)(=O)N(CC(=O)N1CCCCCC1)c1ccc(Br)cc1	485	-38.8% (inactive)	20.1% (inactive)	81.6	13.3% (inactive)	95.6	-0.353 (inactive)	-5.4e-05 (inactive)	0.00619 (inactive)	inactive	15.8% (inactive)	16% (inactive)
O=C(CSc1nnc(-c2ccco2)n1CC1CCCO1)NC1CCCC1 (centres undefined)	336	-6.2% (inactive)	10.7% (inactive)	101	-15.3% (inactive)	121	-0.361 (inactive)	-5.1e-05 (inactive)	0.00445 (inactive)	inactive	7.82% (inactive)	4.4% (inactive)
Cc1cc(C)cc(N2C(=O)C3C4C=CC(C4)C3C2=O)c1 (centres undefined)	643	-4.8% (inactive)	-4.9% (inactive)	98.2	28% (inactive)	99.1	-0.451 (inactive)	-4.1e-05 (inactive)	0.00599 (inactive)	inactive	13.3% (inactive)	14.4% (inactive)
Nn1c(SCC(=O)Nc2ccccc2)nnc1-c1cccnc1	502	-4.8% (inactive)	11% (inactive)	126	7% (inactive)	118	-0.363 (inactive)	-3.7e-05 (inactive)	0.00741 (inactive)	inactive	-6.03% (inactive)	-3.73% (inactive)
CN(CC(=O)Nc1cccnc1)S(=O)(=O)c1cc(Cl)ccc1Cl	448	12.5% (inactive)	-7.7% (inactive)	101	-44.8% (inactive)	98.2	-0.468 (inactive)	-1.6e-06 (inactive)	0.00566 (inactive)	inactive	-8.87% (inactive)	-13.1% (inactive)
COc1cc(CC(=O)Oc2ccc3c(c2)OCO3)cc(OC)c1OC	469	1.1% (inactive)	-5.8% (inactive)	112	-79.4% (inactive)	101	-0.392 (inactive)	-5.2e-05 (inactive)	0.00391 (inactive)	inactive	2.88% (inactive)	99% (active)
CC(=O)N1CCc2cc(S(=O)(=O)NCCC(=O)Nc3cc(C)cc(C)c3)ccc21	611	-11.5% (inactive)	15.1% (inactive)	97.8	25.9% (inactive)	98	-0.399 (inactive)	-8.9e-05 (inactive)	0.00432 (inactive)	inactive	12.9% (inactive)	12.5% (inactive)
Cn1cnnc1Sc1nc2c(c(=O)n(C)c(=O)n2C)n1Cc1ccccc1Cl	376	7.7% (inactive)	-1.6% (inactive)	106	-73.3% (inactive)	123	-0.426 (inactive)	-3.9e-05 (inactive)	0.005 (inactive)	inactive	15.5% (inactive)	21.9% (inactive)
Cc1ccc(CS(=O)(=O)Cc2ccc(C(=O)NCc3ccccn3)o2)cc1	454	6% (inactive)	-2.9% (inactive)	102	8.5% (inactive)	93.1	-0.18 (inactive)	-2.3e-05 (inactive)	0.00535 (inactive)	inactive	12% (inactive)	7.77% (inactive)
CC(C)(C)c1ccc(C(=O)N2CCC(C(=O)NCc3ccncc3)CC2)cc1	344	-5.2% (inactive)	-12.2% (inactive)	108	-64.8% (inactive)	113	-0.368 (inactive)	-4.7e-05 (inactive)	0.00471 (inactive)	inactive	-14.5% (inactive)	-39% (inactive)
